Assay results: ChEMBL document CHEMBL5303300, “EUbOPEN Chemogenomics Library - Multiplex” (2023)
Several values for one entry are separate records, joined by “and”; a condition that tells them apart may be missing. Identical values can stand only once.

System: U2OS
Assay: Multiplex assay against U2OS
Type: toxicity, cell-based
Settings: human, number of replicates 2
How it was run: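 With compound added, live cells were imaged on a CQ1 microscope at 37°C and 5% CO2; staining with Hoechst33342, BioTracker Green Microtubule Cytoskeleton Dye, MitoTracker Red and Annexin V Alexa Fluor 680 had been done at seeding. The CellPathfinder machine-learning gating scheme split cells into Hoechst high-intensity objects or normal cells, normal cells into healthy, pyknosed or fragmented nuclei, and pyknosed cells into mitotic or apoptotic. The tubulin, mitochondrial-mass and membrane-permeability phenotypes are per cents of healthy-nucleus cells.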

[1] = 12 h, 1 µM, compound concentration 1 uM
[2] = 12 h, 10 µM, compound concentration 10 uM
[3] = 24 h, 1 µM, compound concentration 1 uM
[4] = 24 h, 10 µM, compound concentration 10 uM
[5] = 48 h, 1 µM, compound concentration 1 uM
[6] = 48 h, 10 µM, compound concentration 10 uM

COc1cccc(Cn2cc(C(=O)Nc3ccc(C)c(S(=O)(=O)N4CCOCC4)c3)c(-c3ccc(C)cc3)n2)c1
Population Apoptotic (%) [1]: 33% and 76% | Population Healthy Nuclei (%) [1]: 46% and 76% | Population Hoechst High Intensity Objects (%) [1]: 0% | Population Membrane Permeable-Phenotype (%) [1]: 7% and 0% | Population Mitochondria Different-Phenotype (%) [1]: 0% and 4% | Population Mitotic Cells (%) [1]: 66% and 23% | Population Normal (%) [1]: 100% | Population Pyknosed Nuclei (%) [1]: 21% and 13% | Population Tubulin-Different-Phenotype (%) [1]: 38% and 54% | Population Apoptotic (%) [2]: 71% and 52% | Population Healthy Nuclei (%) [2]: 45% and 79% | Population Hoechst High Intensity Objects (%) [2]: 0% | Population Membrane Permeable-Phenotype (%) [2]: 47% and 38% | Population Mitochondria Different-Phenotype (%) [2]: 11% and 9% | Population Mitotic Cells (%) [2]: 28% and 47% | Population Normal (%) [2]: 100% | Population Pyknosed Nuclei (%) [2]: 37% and 17% | Population Tubulin-Different-Phenotype (%) [2]: 88% and 90% | Population Apoptotic (%) [3]: 37% and 76% | Population Fragmented Nuclei (%) [3]: 24% and 8% | Population Healthy Nuclei (%) [3]: 48% and 78% | Population Hoechst High Intensity Objects (%) [3]: 0% | Population Mitochondria Different-Phenotype (%) [3]: 14% and 5% | Population Mitotic Cells (%) [3]: 62% and 23% | Population Normal (%) [3]: 100% and 99% | Population Pyknosed Nuclei (%) [3]: 27% and 13% | Population Tubulin-Different-Phenotype (%) [3]: 64% and 65% | Population Apoptotic (%) [4]: 60% and 72% | Population Fragmented Nuclei (%) [4]: 15% and 6% | Population Healthy Nuclei (%) [4]: 46% and 70% | Population Hoechst High Intensity Objects (%) [4]: 0% | Population Membrane Permeable-Phenotype (%) [4]: 44% and 47% | Population Mitotic Cells (%) [4]: 40% and 27% | Population Normal (%) [4]: 100% | Population Pyknosed Nuclei (%) [4]: 38% and 23% | Population Tubulin-Different-Phenotype (%) [4]: 94% and 90% | Population Apoptotic (%) [5]: 45% and 67% | Population Healthy Nuclei (%) [5]: 48% and 83% | Population Hoechst High Intensity Objects (%) [5]: 0% | Population Membrane Permeable-Phenotype (%) [5]: 10% and 3% | Population Mitochondria Different-Phenotype (%) [5]: 10% and 4% | Population Mitotic Cells (%) [5]: 54% and 32% | Population Normal (%) [5]: 100% | Population Pyknosed Nuclei (%) [5]: 26% and 12% | Population Tubulin-Different-Phenotype (%) [5]: 65% and 80% | Population Apoptotic (%) [6]: 73% and 70% | Population Fragmented Nuclei (%) [6]: 7% and 21% | Population Healthy Nuclei (%) [6]: 63% and 32% | Population Hoechst High Intensity Objects (%) [6]: 0% | Population Membrane Permeable-Phenotype (%) [6]: 56% and 33% | Population Mitochondria Different-Phenotype (%) [6]: 21% and 16% | Population Mitotic Cells (%) [6]: 26% and 29% | Population Normal (%) [6]: 99% and 100% | Population Pyknosed Nuclei (%) [6]: 28% and 45% | Population Tubulin-Different-Phenotype (%) [6]: 85% and 100%

CCNc1ccc(-c2nn(-c3ccccc3C)c3c2C(C)Cc2nc(NC(=O)OC)sc2-3)cn1.O=C(O)C(F)(F)F (centres undefined)
Population Apoptotic (%) [1]: 72% and 80% | Population Fragmented Nuclei (%) [1]: 14% and 11% | Population Healthy Nuclei (%) [1]: 71% and 73% | Population Hoechst High Intensity Objects (%) [1]: 0% and 1% | Population Membrane Permeable-Phenotype (%) [1]: 5% and 2% | Population Mitochondria Different-Phenotype (%) [1]: 5% and 4% | Population Mitotic Cells (%) [1]: 27% and 20% | Population Normal (%) [1]: 100% and 98% | Population Pyknosed Nuclei (%) [1]: 14% | Population Tubulin-Different-Phenotype (%) [1]: 55% and 24% | Total Cell Count [1]: 200 and 68 | Population Apoptotic (%) [2]: 83% and 88% | Population Fragmented Nuclei (%) [2]: 32% and 18% | Population Healthy Nuclei (%) [2]: 25% and 55% | Population Hoechst High Intensity Objects (%) [2]: 0% | Population Membrane Permeable-Phenotype (%) [2]: 28% and 25% | Population Mitotic Cells (%) [2]: 16% and 11% | Population Normal (%) [2]: 100% and 99% | Population Pyknosed Nuclei (%) [2]: 42% and 25% | Population Tubulin-Different-Phenotype (%) [2]: 57% and 88% | Population Apoptotic (%) [3]: 84% and 75% | Population Fragmented Nuclei (%) [3]: 14% and 6% | Population Healthy Nuclei (%) [3]: 63% and 74% | Population Hoechst High Intensity Objects (%) [3]: 0% | Population Membrane Permeable-Phenotype (%) [3]: 2% and 8% | Population Mitochondria Different-Phenotype (%) [3]: 9% and 2% | Population Mitotic Cells (%) [3]: 15% and 25% | Population Normal (%) [3]: 100% | Population Pyknosed Nuclei (%) [3]: 21% and 19% | Population Tubulin-Different-Phenotype (%) [3]: 58% and 34% | Total Cell Count [3]: 176 and 63 | Population Apoptotic (%) [4]: 72% and 89% | Population Healthy Nuclei (%) [4]: 18% and 39% | Population Hoechst High Intensity Objects (%) [4]: 0% | Population Membrane Permeable-Phenotype (%) [4]: 14% and 32% | Population Mitochondria Different-Phenotype (%) [4]: 28% and 63% | Population Mitotic Cells (%) [4]: 27% and 10% | Population Normal (%) [4]: 100% and 99% | Population Pyknosed Nuclei (%) [4]: 29% and 45% | Population Tubulin-Different-Phenotype (%) [4]: 42% and 83% | Population Apoptotic (%) [5]: 72% and 80% | Population Fragmented Nuclei (%) [5]: 9% and 7% | Population Healthy Nuclei (%) [5]: 52% and 57% | Population Hoechst High Intensity Objects (%) [5]: 0% and 1% | Population Membrane Permeable-Phenotype (%) [5]: 6% and 7% | Population Mitochondria Different-Phenotype (%) [5]: 9% and 2% | Population Mitotic Cells (%) [5]: 27% and 20% | Population Normal (%) [5]: 99% and 98% | Population Pyknosed Nuclei (%) [5]: 37% and 35% | Population Tubulin-Different-Phenotype (%) [5]: 69% and 25% | Total Cell Count [5]: 157 and 71 | Population Apoptotic (%) [6]: 90% and 93% | Population Healthy Nuclei (%) [6]: 10% and 28% | Population Hoechst High Intensity Objects (%) [6]: 0% | Population Membrane Permeable-Phenotype (%) [6]: 66% and 43% | Population Mitotic Cells (%) [6]: 10% and 6% | Population Normal (%) [6]: 100% and 99% | Population Pyknosed Nuclei (%) [6]: 33% and 61% | Population Tubulin-Different-Phenotype (%) [6]: 100% and 84%
